# Experimental data: ChEMBL document CHEMBL5058577, “EUbOPEN Chemogenomics Library 2 (Multiplex)” (2022)
# Test system: U2OS
# Assay: Multiplex assay against U2OS
# Format: toxicity, cell-based
# Details: human
# Summary of the method: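 Imaging took place on a CQ1 microscope at 37°C and 5% CO2 once compound had been added to live cells stained at seeding with Hoechst33342, BioTracker Green Microtubule Cytoskeleton Dye, MitoTracker Red and Annexin V Alexa Fluor 680. CellPathfinder machine-learning gating classed cells as Hoechst high-intensity objects or normal cells, classed normal cells as having healthy, pyknosed or fragmented nuclei, and classed pyknosed cells as mitotic or apoptotic. Tubulin, mitochondrial-mass and membrane-permeability phenotypes are per cents of the healthy-nucleus cells.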
# [1] = 12 h, 1 µM, compound concentration 1 uM, replicate 1
# [2] = 12 h, 1 µM, compound concentration 1 uM, replicate 2
# [3] = 12 h, 10 µM, compound concentration 10 uM, replicate 1
# [4] = 12 h, 10 µM, compound concentration 10 uM, replicate 2
# [5] = 24 h, 1 µM, compound concentration 1 uM, replicate 1
# [6] = 24 h, 1 µM, compound concentration 1 uM, replicate 2
# [7] = 24 h, 10 µM, compound concentration 10 uM, replicate 1
# [8] = 24 h, 10 µM, compound concentration 10 uM, replicate 2
# [9] = 48 h, 1 µM, compound concentration 1 uM, replicate 1
# [10] = 48 h, 1 µM, compound concentration 1 uM, replicate 2
# [11] = 48 h, 10 µM, compound concentration 10 uM, replicate 1
# [12] = 48 h, 10 µM, compound concentration 10 uM, replicate 2
compound,measurement,setting,value
CN1CCN(c2cc(-c3ccccc3)nc(N)n2)CC1,Population Apoptotic (%),[1],80%
same,Population Fragmented Nuclei (%),[1],32%
same,Population Healthy Nuclei (%),[1],61%
same,Population Hoechst High Intensity Objects (%),[1],2%
same,Population Membrane Permeable-Phenotype (%),[1],5%
same,Population Mitochondria Different-Phenotype (%),[1],2%
same,Population Mitotic Cells (%),[1],20%
same,Population Normal (%),[1],97%
same,Population Pyknosed Nuclei (%),[1],6%
same,Population Tubulin-Different-Phenotype (%),[1],2%
same,Total Cell Count,[1],235
same,Population Apoptotic (%),[2],62%
same,Population Fragmented Nuclei (%),[2],17%
same,Population Healthy Nuclei (%),[2],76%
same,Population Hoechst High Intensity Objects (%),[2],1%
same,Population Membrane Permeable-Phenotype (%),[2],7%
same,Population Mitochondria Different-Phenotype (%),[2],5%
same,Population Mitotic Cells (%),[2],37%
same,Population Normal (%),[2],98%
same,Population Pyknosed Nuclei (%),[2],5%
same,Population Tubulin-Different-Phenotype (%),[2],11%
same,Total Cell Count,[2],141
same,Population Apoptotic (%),[3],86%
same,Population Fragmented Nuclei (%),[3],30%
same,Population Healthy Nuclei (%),[3],63%
same,Population Hoechst High Intensity Objects (%),[3],0%
same,Population Membrane Permeable-Phenotype (%),[3],5%
same,Population Mitochondria Different-Phenotype (%),[3],3%
same,Population Mitotic Cells (%),[3],13%
same,Population Normal (%),[3],99%
same,Population Pyknosed Nuclei (%),[3],6%
same,Population Tubulin-Different-Phenotype (%),[3],3%
same,Total Cell Count,[3],252
same,Population Apoptotic (%),[4],73%
same,Population Fragmented Nuclei (%),[4],8%
same,Population Healthy Nuclei (%),[4],80%
same,Population Hoechst High Intensity Objects (%),[4],1%
same,Population Membrane Permeable-Phenotype (%),[4],10%
same,Population Mitotic Cells (%),[4],26%
same,Population Normal (%),[4],98%
same,Population Pyknosed Nuclei (%),[4],10%
same,Population Tubulin-Different-Phenotype (%),[4],7%
same,Total Cell Count,[4],139
same,Population Apoptotic (%),[5],86%
same,Population Fragmented Nuclei (%),[5],25%
same,Population Healthy Nuclei (%),[5],65%
same,Population Hoechst High Intensity Objects (%),[5],1%
same,Population Membrane Permeable-Phenotype (%),[5],7%
same,Population Mitochondria Different-Phenotype (%),[5],1%
same,Population Mitotic Cells (%),[5],13%
same,Population Normal (%),[5],98%
same,Population Pyknosed Nuclei (%),[5],8%
same,Population Tubulin-Different-Phenotype (%),[5],4%
same,Total Cell Count,[5],278
same,Population Apoptotic (%),[6],80%
same,Population Fragmented Nuclei (%),[6],21%
same,Population Healthy Nuclei (%),[6],73%
same,Population Membrane Permeable-Phenotype (%),[6],6%
same,Population Mitotic Cells (%),[6],20%
same,Population Pyknosed Nuclei (%),[6],5%
same,Population Tubulin-Different-Phenotype (%),[6],9%
same,Total Cell Count,[6],177
same,Population Apoptotic (%),[7],100%
same,Population Fragmented Nuclei (%),[7],23%
same,Population Healthy Nuclei (%),[7],69%
same,Population Hoechst High Intensity Objects (%),[7],1%
same,Population Membrane Permeable-Phenotype (%),[7],9%
same,Population Mitochondria Different-Phenotype (%),[7],3%
same,Population Mitotic Cells (%),[7],0%
same,Population Normal (%),[7],98%
same,Population Pyknosed Nuclei (%),[7],6%
same,Population Tubulin-Different-Phenotype (%),[7],7%
same,Total Cell Count,[7],287
same,Population Apoptotic (%),[8],81%
same,Population Fragmented Nuclei (%),[8],12%
same,Population Healthy Nuclei (%),[8],80%
same,Population Hoechst High Intensity Objects (%),[8],2%
same,Population Membrane Permeable-Phenotype (%),[8],4%
same,Population Mitochondria Different-Phenotype (%),[8],4%
same,Population Mitotic Cells (%),[8],18%
same,Population Normal (%),[8],97%
same,Population Tubulin-Different-Phenotype (%),[8],2%
same,Total Cell Count,[8],166
same,Population Apoptotic (%),[9],83%
same,Population Fragmented Nuclei (%),[9],21%
same,Population Healthy Nuclei (%),[9],69%
same,Population Hoechst High Intensity Objects (%),[9],2%
same,Population Membrane Permeable-Phenotype (%),[9],5%
same,Population Mitochondria Different-Phenotype (%),[9],1%
same,Population Mitotic Cells (%),[9],16%
same,Population Normal (%),[9],97%
same,Population Pyknosed Nuclei (%),[9],9%
same,Population Tubulin-Different-Phenotype (%),[9],2%
same,Total Cell Count,[9],409
same,Population Apoptotic (%),[10],69%
same,Population Fragmented Nuclei (%),[10],19%
same,Population Healthy Nuclei (%),[10],75%
same,Population Hoechst High Intensity Objects (%),[10],3%
same,Population Mitochondria Different-Phenotype (%),[10],2%
same,Population Mitotic Cells (%),[10],30%
same,Population Normal (%),[10],96%
same,Population Pyknosed Nuclei (%),[10],5%
same,Population Tubulin-Different-Phenotype (%),[10],7%
same,Total Cell Count,[10],267
same,Population Apoptotic (%),[11],100%
same,Population Fragmented Nuclei (%),[11],19%
same,Population Healthy Nuclei (%),[11],71%
same,Population Hoechst High Intensity Objects (%),[11],1%
same,Population Membrane Permeable-Phenotype (%),[11],5%
same,Population Mitochondria Different-Phenotype (%),[11],3%
same,Population Mitotic Cells (%),[11],0%
same,Population Normal (%),[11],98%
same,Population Pyknosed Nuclei (%),[11],8%
same,Population Tubulin-Different-Phenotype (%),[11],6%
same,Total Cell Count,[11],420
same,Population Apoptotic (%),[12],88%
same,Population Fragmented Nuclei (%),[12],11%
same,Population Healthy Nuclei (%),[12],78%
same,Population Membrane Permeable-Phenotype (%),[12],2%
same,Population Mitotic Cells (%),[12],12%
same,Population Pyknosed Nuclei (%),[12],10%
same,Population Tubulin-Different-Phenotype (%),[12],1%
same,Total Cell Count,[12],254
